Source: ChEMBL document CHEMBL1140117, “Structure-activity relationship studies for the peptide portion of the bladder epithelial cell antiproliferative factor from interstitial cystitis patients” (2008)
Calls of active or inactive are those of the source. Starred links: 1 amine or outer side, 2 acyl side, 3 side chain; linkers in the order of their positions; H or OH if unused. Non-standard residues stand in square brackets, D forms with d. Residues, ends and D or L forms follow the SMILES beside them. *: point of attachment. X1 = CC(=O)N[C@@H]1[C@@H](O[C@@H]2O[C@H](CO)[C@H](O)[C@H](O)[C@H]2O)[C@@H](O)[C@@H](CO)O[C@@H]1*; X2 = CC1(C)OC[C@@H](C(=O)[*:2])N1[*:1]

What follows are molecules tested on Epithelial cell (assay: Antiproliferative activity against human bladder epithelial cells assessed as inhibition of [3H]thymidine incorporation at <25 uM after 48 hrs relative to as-APF).
Assay type: functional, cell-based
In short: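 Primary normal human bladder epithelial cells, explanted from cystoscopy biopsies, plated at 1.5 × 10⁴ cells/well in MEM with 10% heat-inactivated FBS. Congeners dissolved in acetonitrile/water (1:1), added in serum-free MEM in 10-fold dilutions up to the 25 µM assay cutoff. Incubated 48 h at 37 °C, 5% CO₂. ³H-thymidine uptake counted on filters. Activity expressed relative to the standard control run on each plate. Triplicates, at least two runs, ANOVA.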
For `CC(=O)N[C@H]1[C@@H](O[C@H](C)[C@H](N)C(=O)N[C@H](C(=O)N2[C@H](C(=O)N[C@@H](C)C(=O)N[C@@H](C)C(=O)N[C@H](C(=O)N[C@H](C(=O)N[C@H](C(=O)N[C@@H](C)C(=O)O)C(C)C)C(C)C)C(C)C)COC2(C)C)C(C)C)O[C@H](CO)[C@H](O)[C@@H]1O[C@@H]1O[C@H](CO)[C@H](O)[C@H](O)[C@H]1O` (H-T(X1)V[X2]AAVVVA-OH), the Activity was “inactive”.
With `CC(=O)N[C@H]1[C@@H](O[C@H](C)[C@H](N)C(=O)N[C@H](C(=O)N2CCC[C@H]2C(=O)N[C@@H](C)C(=O)N[C@@H](C)C(=O)N[C@H](C(=O)N[C@H](C(=O)N[C@H](C(=O)N[C@@H](C)C(=O)N[C@@H](CCC(=O)O)C(=O)O)C(C)C)C(C)C)C(C)C)C(C)C)O[C@H](CO)[C@H](O)[C@@H]1O[C@@H]1O[C@H](CO)[C@H](O)[C@H](O)[C@H]1O` (H-T(X1)VPAAVVVAE-OH) the Activity was “inactive”.
With `CC(=O)N[C@H]1[C@@H](O[C@H](C)[C@H](N)C(=O)N[C@H](C(=O)N2CCC[C@H]2C(=O)N[C@@H](C)C(=O)N[C@@H](C)C(=O)O)C(C)C)O[C@H](CO)[C@H](O)[C@@H]1O[C@@H]1O[C@H](CO)[C@H](O)[C@H](O)[C@H]1O` (H-T(X1)VPAA-OH) the Activity was “inactive”.
`CC(=O)N[C@H]1[C@@H](O[C@H](C)[C@H](N)C(=O)N[C@H](C(=O)N2CCC[C@H]2C(=O)N[C@@H](C)C(=O)N[C@@H](C)C(=O)N[C@H](C(=O)N[C@@H](C(=O)N[C@H](C(=O)N[C@@H](C)C(=O)O)C(C)C)C(C)C)C(C)C)C(C)C)O[C@H](CO)[C@H](O)[C@@H]1O[C@@H]1O[C@H](CO)[C@H](O)[C@H](O)[C@H]1O` was tested, and the Activity was “inactive”.
With `CC(=O)N[C@H]1[C@@H](O[C@H](C)[C@H](N)C(=O)N[C@@H](Cc2ccc(O)cc2)C(=O)N2CCC[C@H]2C(=O)N[C@@H](C)C(=O)N[C@@H](C)C(=O)N[C@H](C(=O)N[C@H](C(=O)N[C@H](C(=O)N[C@@H](C)C(=O)O)C(C)C)C(C)C)C(C)C)O[C@H](CO)[C@H](O)[C@@H]1O[C@@H]1O[C@H](CO)[C@H](O)[C@H](O)[C@H]1O` (H-T(X1)YPAAVVVA-OH) the Activity was “inactive”.
`CC(=O)N[C@H]1[C@@H](O[C@H](C)[C@H](N)C(=O)N[C@H](C(=O)N2CCC[C@@H]2C(=O)N[C@@H](C)C(=O)N[C@@H](C)C(=O)N[C@H](C(=O)N[C@H](C(=O)N[C@H](C(=O)N[C@@H](C)C(=O)O)C(C)C)C(C)C)C(C)C)C(C)C)O[C@H](CO)[C@H](O)[C@@H]1O[C@@H]1O[C@H](CO)[C@H](O)[C@H](O)[C@H]1O` was tested, and the Activity was “inactive”.
`CC(=O)N[C@H]1[C@@H](O[C@H](C)[C@H](N)C(=O)N[C@H](C(=O)N2CCC[C@H]2C(=O)N[C@@H](C)C(=O)N[C@@H](C)C(=O)N[C@H](C(=O)N[C@H](C(=O)N[C@H](C(=O)N[C@@H](C)C(=O)N[C@@H](CCCCN)C(=O)O)C(C)C)C(C)C)C(C)C)C(C)C)O[C@H](CO)[C@H](O)[C@@H]1O[C@@H]1O[C@H](CO)[C@H](O)[C@H](O)[C@H]1O` (H-T(X1)VPAAVVVAK-OH) was tested, and the Activity was “inactive”.
`CC[C@H](C)[C@H](NC(=O)[C@H](C)NC(=O)[C@H](C)NC(=O)[C@@H]1CCCN1C(=O)[C@@H](NC(=O)[C@@H](N)[C@@H](C)O[C@H]1O[C@H](CO)[C@H](O)[C@H](O[C@@H]2O[C@H](CO)[C@H](O)[C@H](O)[C@H]2O)[C@H]1NC(C)=O)C(C)C)C(=O)N[C@H](C(=O)N[C@H](C(=O)N[C@@H](C)C(=O)O)[C@@H](C)CC)C(C)C` (H-T(X1)VPAAIVIA-OH) was tested, and the Activity was “inactive”.
In the case of `CC(=O)N[C@H]1[C@@H](O[C@H](C)[C@H](N)C(=O)N[C@@H](CC(C)C)C(=O)N2CCC[C@H]2C(=O)N[C@@H](C)C(=O)N[C@@H](C)C(=O)N[C@H](C(=O)N[C@H](C(=O)N[C@H](C(=O)N[C@@H](C)C(=O)O)C(C)C)C(C)C)C(C)C)O[C@H](CO)[C@H](O)[C@@H]1O[C@@H]1O[C@H](CO)[C@H](O)[C@H](O)[C@H]1O` (H-T(X1)LPAAVVVA-OH), the Activity is reported as “inactive”.
